Here are results for nine compounds from ChEMBL document CHEMBL1154970, “Replacement of pyrazol-3-yl amine hinge binder with thiazol-2-yl amine: Discovery of potent and selective JAK2 inhibitors” (Bioorg Med Chem Lett, 2010).

Data set [1] can be described thus: Intrinsic clearance in rat liver microsomes at 2 uM by LC-MS/MS. The format is ADME, Microsome. In outline:
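Rat liver microsomes incubated with compound at 2 μM initial concentration; time-dependent disappearance of parent measured by LC–MS/MS to give intrinsic clearance (μL/min/mg).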
(In general: Liver microsomes are a subcellular fraction often used to study metabolism.)

Data set [2] concerns the target T1, Tyrosine-protein kinase JAK2 (Homo sapiens, UniProt O60674). As to conditions: BaF3; 10 mg/kg.
The target of data set [3] is Voltage-gated inwardly rectifying potassium channel KCNH2 (Homo sapiens, UniProt Q12809).
Data set [4] can be described thus: Growth inhibition of mouse BA/F3 cells transfected with recombinant TEL-JAK2 kinase after 48 hrs by alamar blue assay. The format is functional, cell-based. As to conditions: BaF3, 48 h. In short, it runs like this:
(§1)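 Proliferation of Ba/F3 cells transfected with TEL-JAK2 or TEL-JAK3 fusions; GI50 determined.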
On the technique in general: Alamar Blue is a resazurin reagent that responds to reducing activity.

The test system of a further data set is BaF3. The experiment in a line: Selectivity ratio of GI50 for mouse BA/F3 cells transfected with recombinant TEL-JAK3 kinase to GI50 for mouse BA/F3 cells transfected with recombinant TEL-JAK2 kinase. The format is functional, cell-based. In short, it runs like this: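 Fold selectivity calculated as the TEL-JAK3 Ba/F3 GI50 divided by the TEL-JAK2 Ba/F3 GI50.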

The nature of data set [5]: Volume of distribution at steady state in Han Wistar rat at 3 mg/kg, iv. In kind it is ADME, organism-based. The arrangement: dose 3 mg/kg, route intravenous. As to conditions: in vivo, read-out: Vdss.
Data set [6] can be described thus: Plasma concentration in nude mouse transplanted with recombinant TEL-JAK2 expressing BA/F3 cells at 10 mg/kg, po dosed on day 10 of transplantation measured after 2 hrs. In kind it is ADME, organism-based, BaF3. On the set-up: dose 10 mg/kg, route oral. In short, it runs like this: (§2)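 Female nude mice implanted intravenously with Ba/F3 TEL-JAK2 cells on day 0, then dosed orally once at 10 mg/kg on day 10. Total plasma drug concentration measured at 2 or 6 h post-dose by LC-MS on a C18 column, water/MeCN with 0.1% formic acid; n = 3 per time point.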

Data set [7] is described as follows: Half life in Han Wistar rat at 3 mg/kg, iv. The format is ADME, organism-based. As to conditions: in vivo. On the set-up: dose 3 mg/kg, route intravenous.
Data set [8] is described as follows: Growth inhibition of mouse BA/F3 cells transfected with recombinant TEL-JAK3 kinase after 48 hrs by alamar blue assay. The format is functional, cell-based, BaF3. In short, it runs like this: as §1
Data set [9] can be described thus: Clearance in Han Wistar rat at 3 mg/kg, iv. In kind it is ADME, organism-based. On the set-up: dose 3 mg/kg, route intravenous. As to conditions: in vivo.
The target in data set [10] is T1, Tyrosine-protein kinase JAK2. The experiment in a line: Inhibition of recombinant JAK2 kinase in presence of 5 mM ATP.
The nature of data set [11]: Plasma concentration in nude mouse transplanted with recombinant TEL-JAK2 expressing BA/F3 cells at 10 mg/kg, po dosed on day 10 of transplantation measured after 6 hrs. On the set-up: dose 10 mg/kg, route oral. The format is ADME, organism-based, BaF3. In outline:
as §2

Data set [12] is described as follows: Solubility of the compound. In kind it is physicochemical.
Data set [13] concerns the target T1, Tyrosine-protein kinase JAK2. The experiment in a line: Inhibition of recombinant JAK2 kinase in presence of ATP.
For data set [14] the target is unchanged. Briefly: Inhibition of recombinant JAK2 kinase in presence of 5 mM ATP.
Where [15] appears, read: Mus musculus, BaF3, 48 h, read-out: GI50.

T1 sequence (O60674 whole entry): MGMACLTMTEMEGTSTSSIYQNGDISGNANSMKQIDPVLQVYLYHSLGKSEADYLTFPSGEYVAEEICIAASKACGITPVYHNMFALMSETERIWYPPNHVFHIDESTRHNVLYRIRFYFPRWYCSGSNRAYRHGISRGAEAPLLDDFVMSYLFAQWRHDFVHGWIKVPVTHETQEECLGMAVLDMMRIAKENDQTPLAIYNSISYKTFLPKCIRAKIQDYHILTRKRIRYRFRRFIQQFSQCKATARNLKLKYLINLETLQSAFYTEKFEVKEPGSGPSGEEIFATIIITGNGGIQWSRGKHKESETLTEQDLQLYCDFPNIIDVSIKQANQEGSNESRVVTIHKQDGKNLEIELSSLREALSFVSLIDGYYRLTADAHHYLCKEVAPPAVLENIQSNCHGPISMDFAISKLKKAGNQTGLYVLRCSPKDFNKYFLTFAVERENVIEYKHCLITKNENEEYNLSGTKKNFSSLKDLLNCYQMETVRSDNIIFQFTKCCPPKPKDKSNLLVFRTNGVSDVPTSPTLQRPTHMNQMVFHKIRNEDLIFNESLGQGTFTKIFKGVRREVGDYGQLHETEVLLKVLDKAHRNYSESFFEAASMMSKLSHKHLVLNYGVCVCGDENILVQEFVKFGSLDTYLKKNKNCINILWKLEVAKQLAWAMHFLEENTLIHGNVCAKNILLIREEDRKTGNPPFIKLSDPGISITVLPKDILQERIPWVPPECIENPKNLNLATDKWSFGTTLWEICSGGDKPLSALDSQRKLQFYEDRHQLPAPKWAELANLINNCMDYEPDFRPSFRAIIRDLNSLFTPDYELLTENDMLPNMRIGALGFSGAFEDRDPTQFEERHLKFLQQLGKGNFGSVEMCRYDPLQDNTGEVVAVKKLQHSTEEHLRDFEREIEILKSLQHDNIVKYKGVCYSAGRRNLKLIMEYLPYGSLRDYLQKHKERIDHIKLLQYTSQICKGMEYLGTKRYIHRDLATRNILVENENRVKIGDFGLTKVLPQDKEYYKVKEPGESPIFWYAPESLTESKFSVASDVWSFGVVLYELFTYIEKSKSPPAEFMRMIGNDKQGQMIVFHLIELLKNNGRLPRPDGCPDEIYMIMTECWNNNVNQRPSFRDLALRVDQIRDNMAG
Sequence of Voltage-gated inwardly rectifying potassium channel KCNH2 (Q12809 whole entry): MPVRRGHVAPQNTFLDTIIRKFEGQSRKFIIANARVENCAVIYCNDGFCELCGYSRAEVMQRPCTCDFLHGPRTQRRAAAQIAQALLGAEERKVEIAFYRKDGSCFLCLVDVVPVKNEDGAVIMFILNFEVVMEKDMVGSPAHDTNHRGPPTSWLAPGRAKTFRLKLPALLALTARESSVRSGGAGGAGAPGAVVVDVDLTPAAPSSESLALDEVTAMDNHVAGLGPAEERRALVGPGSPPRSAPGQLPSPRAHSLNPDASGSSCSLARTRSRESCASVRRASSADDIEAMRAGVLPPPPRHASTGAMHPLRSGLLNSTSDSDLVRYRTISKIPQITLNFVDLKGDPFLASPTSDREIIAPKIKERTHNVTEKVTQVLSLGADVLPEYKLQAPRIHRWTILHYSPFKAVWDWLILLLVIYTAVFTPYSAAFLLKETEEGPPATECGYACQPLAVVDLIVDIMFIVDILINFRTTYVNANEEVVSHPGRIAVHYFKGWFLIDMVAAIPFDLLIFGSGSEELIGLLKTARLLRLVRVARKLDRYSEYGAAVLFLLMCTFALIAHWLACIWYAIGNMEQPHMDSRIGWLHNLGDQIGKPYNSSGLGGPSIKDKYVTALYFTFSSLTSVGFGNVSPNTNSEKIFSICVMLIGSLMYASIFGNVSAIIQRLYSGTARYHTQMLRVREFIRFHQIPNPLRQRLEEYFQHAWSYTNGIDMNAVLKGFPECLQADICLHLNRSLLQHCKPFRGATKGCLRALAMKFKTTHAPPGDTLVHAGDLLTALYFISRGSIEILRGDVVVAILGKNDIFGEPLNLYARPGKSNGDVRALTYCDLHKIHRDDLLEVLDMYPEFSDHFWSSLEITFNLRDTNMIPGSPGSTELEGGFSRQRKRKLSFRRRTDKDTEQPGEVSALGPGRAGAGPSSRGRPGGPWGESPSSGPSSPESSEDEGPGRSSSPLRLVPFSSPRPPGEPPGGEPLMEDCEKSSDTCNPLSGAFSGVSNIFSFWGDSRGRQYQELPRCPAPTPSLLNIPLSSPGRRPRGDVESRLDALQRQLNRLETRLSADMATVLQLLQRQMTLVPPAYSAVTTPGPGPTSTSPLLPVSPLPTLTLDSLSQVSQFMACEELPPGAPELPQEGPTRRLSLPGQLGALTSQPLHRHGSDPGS

A word on the microsomal CLint: it is the capacity of the preparation to metabolise the compound, expressed as a volume cleared per time. A higher microsomal CLint goes with rapid turnover. By inhibition is commonly meant the relative decrease from the control value, in per cent. Broadly, the IC50 is the concentration that inhibits the measured activity by half. What is called half-life is the time needed for the level to fall by half in the phase considered. Low readings indicate fast loss, high ones slow loss. As usually defined, the clearance is a measure of how efficiently the substance is removed, as volume per time. `Cc1cnc(Nc2cc(N3CCOCC3)nc(N[C@@H](C)c3ncc(F)cn3)n2)s1` displayed an intrinsic clearance (microsomal CLint) at 2 µM in data set [1] of 84 µL/min/mg. Further, in [2], the inhibition is greater than 80%. In addition, the IC50 is greater than 32000 nM in [3] and 3 nM in data set [10]. In addition, the GI50 came out at 5 nM in [4] (read-out: GI50) and 1100 nM in [8] (setting [15]). In addition, in the data set with BaF3, the RatioGI50 came out at 237. Further, the Vd in data set [5] is 2.3 L/kg. In addition, the concentration at 2 h in data set [6] was 715 ng/mL. The same compound gave a half-life in data set [7] of 1.3 h. In [9], this compound registered a clearance of 32 mL/min/kg. Further, the concentration at 6 h in data set [11] is 146 ng/mL.
What is called solubility is the concentration that dissolves in the medium under given conditions. Low values mean little dissolved substance, high ones much dissolved substance. Take `Cc1cc(Nc2cncc(N[C@@H](C)c3ncc(F)cn3)n2)n[nH]1`: the microsomal CLint at 2 µM in data set [1] is less than 4 µL/min/mg. This compound yielded a solubility in [12] greater than 1000 µM. The IC50 in data set [13] is less than 3 nM. Also, in [5], the Vd was 1.1 L/kg. In addition, the half-life in [7] was 1.4 h. This compound had a clearance in [9] of 14 mL/min/kg.
Consider `Cc1cnc(Nc2nc(N[C@@H](C)c3ncc(F)cn3)nc(N3CCOCC3)c2F)s1`, for which, in data set [6], the concentration at 2 h turned out to be 219 ng/mL. Moreover, in [11], the concentration at 6 h was 95 ng/mL.
`Cc1cnc(Nc2cc(N3CCN(C)CC3)nc(N[C@@H](C)c3ccc(F)cn3)n2)s1` had a microsomal CLint at 2 µM in data set [1] of 220 µL/min/mg. The IC50 in data set [3] was 13000 nM; in [10], less than 3 nM. Also, the GI50 in data set [4] amounted to 5 nM; in [8] it was 0.62. In addition, the RatioGI50 in the data set with BaF3 (Mus musculus, BaF3) turned out to be 129. Besides, the Vd in [5] stood at 8.5 L/kg. This compound also had a half-life in data set [7] of 1.3 h. In [9], this compound showed a clearance of 80 mL/min/kg.
Compound `C[C@H](Nc1nc(Nc2ncc(C#N)s2)cc(N2CCOCC2)n1)c1ccc(F)cn1` registered a microsomal CLint at 2 µM in data set [1] of 31 µL/min/mg. The GI50 is 36 nM in data set [4] and 170 nM in [8] (Mus musculus, BaF3, 48 h). Also, in data set [10], the IC50 was less than 3 nM.
`C[C@H](Nc1nc(Nc2ncc(C#N)s2)cc(N2CCOCC2)n1)c1ncc(F)cn1` displayed a microsomal CLint at 2 µM in data set [1] of 41 µL/min/mg. The GI50 in [4] came out at 53 nM; in [8] (Mus musculus, BaF3, 48 h) it was 520 nM. Further, the RatioGI50 in the data set on BaF3 worked out at 10; in data set [14], 0.079.
In data set [1], `Cc1cnc(Nc2cc(N3CCOCC3)nc(N[C@@H](C)c3ccc(F)cn3)n2)s1` yielded a microsomal CLint at 2 µM greater than 120 µL/min/mg. The IC50 in data set [3] was 12000 nM. Further, the Vd in [5] came out at 2.8 L/kg. Also, the concentration at 2 h in data set [6] is 126 ng/mL. Further, the half-life in data set [7] is 1.2 h. Besides, in data set [8] (Mus musculus, BaF3, 48 h), the GI50 came out at 1200 nM. For the same compound, the clearance in data set [9] came to 38 mL/min/kg. In data set [11], the concentration at 6 h came out at 55 ng/mL.
Consider `Cc1cnc(Nc2cncc(N[C@@H](C)c3ncc(F)cn3)n2)s1`, for which the microsomal CLint at 2 µM in [1] worked out at 52 µL/min/mg. For the same compound, the solubility in data set [12] is greater than 1000 µM. Besides, the results for the IC50 in data set [13] and in data set [10] were 4 nM and 49 nM, respectively.
`COc1cc(Nc2ncc(C)s2)nc(N[C@@H](C)c2ncc(F)cn2)n1` yielded a microsomal CLint at 2 µM in data set [1] greater than 100 µL/min/mg. In addition, the results for the IC50 in data set [3] and in data set [10] were greater than 32000 nM and less than 3 nM, respectively. Besides, the GI50 in data set [4] (read-out: GI50) was found to be 42 nM; in data set [8] (setting [15]) it was 1500 nM. The RatioGI50 in the data set with BaF3 stood at 35.
